Screening results (PubChem BioAssay)
The list is not random: actives were taken first. Their share in the collection is about 1.6%.
TPT1 inh – blocks Candida albicans tRNA 2'-phosphotransferase; inhibition, % at 5 µM; recombinant caTPT1, FP RNA substrate dephosphorylation; 0.81% of 300,000 active;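 active = inhibition above the mean of all tested compounds plus 3 SD, set per screening campaign, cut at about 24% in these data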
Rpn11 inh – inhibitors of human proteasome Rpn11; O00487; human 26S proteasome, Ub4-pepOG fluorescence polarization; 20S core pre-blocked with epoxomicin; inhibition, % at 20 µM; 0.59% of 360,000 active;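 active = inhibition at 20 µM, scaled to each plate's controls, above about 33%, limit read from the data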
SENP1 FRET inh – blocks the human SENP1 SUMO protease catalytic domain. AID 624204. 0.21% of 360,000 active. Q9P0U3. recombinant SENP1 catalytic domain, CyPet-SUMO1-YPet FRET cleavage. inhibition, % at 10 µM;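 active = inhibition at least 30% at 10 µM, raw YFP signal under a set limit, fluorescence ratio 0.5 to 1.5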
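Controls: no-enzyme wells low, DMSO-plus-enzyme wells high control. Test system: human recombinant His6-tagged SENP1 catalytic domain enzyme. Reagent: SFCypet-SUMO1-SFYpet FRET protein substrate, 25 nM final. Doses: one dose per compound, 10 µM, 0.5% DMSO. Detection: FRET, CFP and YFP emission. Timing: 50 min reaction at room temperature.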
HNF4A DNA FP – change in binding of human HNF4 alpha to DNA. P41235. HNF4a-FITC DNA binding, fluorescence polarization, 1 h. activity change, % at 10 µM. 0.3% of 360,000 active; in the data active = activity change above about 30%, passing the limit was not always enough
CSN deneddyl inh – blocks human CSN-mediated cullin deneddylation; Purified CSN, SCF-Nedd8-OG deneddylation, fluorescence polarization; AID 651999; 0.38% of 360,000 active; Q92905; inhibition, % at 12.5 µM;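 active = pattern-corrected inhibition above about 35%, with an unprinted fluorescence ratio check between 0.5 and 1.5, limit read from the data, passing the limit was not always enough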
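Detection – fluorescence polarization · System – HEK293T-derived human Csn5 enzyme · Controls – substrate-only high control, full reaction low control · Timing – 90 min, room temperature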
Rpn11 inh conf – Rpn11 inhibition confirmation, single concentration. shares compounds with Rpn11 inh. purified human 26S proteasome, Ub4-pepOG fluorescence polarization; proteasome pretreated with epoxomicin. inhibition, % at 20 µM. 29% of 1,900 active
MMP-2 inh – blocks human MMP-2, flagging nonselective RPN11 hits | shares compounds with Rpn11 inh | recombinant MMP-2, FRET peptide cleavage fluorescence | inhibition, % at 20 µM | 4% of 1,900 active | AID 602330;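 note: human MMP-2 activated beforehand with APMA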
Thrombin FP – blocks bovine thrombin, flagging nonselective RPN11 hits; shares compounds with Rpn11 inh; bovine thrombin cleavage of Ub4-pepOG, fluorescence polarization; inhibition, % at 20 µM; 13% of 1,900 active;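 active = mean inhibition at least 40% at 20 µM, or signal 3 deviations below plate average, so some actives read negative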
Target sequence (P00735 whole entry, looked up): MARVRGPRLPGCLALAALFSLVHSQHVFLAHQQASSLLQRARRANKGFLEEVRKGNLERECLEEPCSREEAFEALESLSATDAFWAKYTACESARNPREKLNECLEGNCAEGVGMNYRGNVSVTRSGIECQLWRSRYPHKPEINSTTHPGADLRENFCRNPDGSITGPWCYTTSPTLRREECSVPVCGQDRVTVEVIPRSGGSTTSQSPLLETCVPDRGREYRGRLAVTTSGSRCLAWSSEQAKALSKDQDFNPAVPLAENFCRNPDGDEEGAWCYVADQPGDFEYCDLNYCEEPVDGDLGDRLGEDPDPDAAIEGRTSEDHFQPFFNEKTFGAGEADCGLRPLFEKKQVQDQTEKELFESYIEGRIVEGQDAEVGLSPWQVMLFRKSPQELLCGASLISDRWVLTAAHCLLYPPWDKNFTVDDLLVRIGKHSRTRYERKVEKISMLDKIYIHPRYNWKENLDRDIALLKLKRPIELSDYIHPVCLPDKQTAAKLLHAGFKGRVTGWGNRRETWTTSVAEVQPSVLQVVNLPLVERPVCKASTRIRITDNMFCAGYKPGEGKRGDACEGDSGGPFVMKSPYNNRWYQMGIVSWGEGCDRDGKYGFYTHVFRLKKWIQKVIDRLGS
Of the large screens only hits and unclear results are named; the others gave an inactive call (follow-up assays come after a bar, where shown). Cut-off read from the data, not from the text of the source, unless noted: active = inhibition above about 40%; inactive = the rest.

CC1=CN2C(=N)/C(=C/c3ccc(Sc4ccc(C)cc4)o3)C(=O)N=C2S1	Rpn11 inh 47.7 | Rpn11 inh conf inactive | MMP-2 inh inactive | Thrombin FP inactive
Fc1ccc(-c2nc3c4ccccc4ccn3c2Cc2cccc(Cl)c2)cc1	Rpn11 inh 43.2 (no result: TPT1 inh) | Rpn11 inh conf 67.7 | MMP-2 inh inactive | Thrombin FP 73.9
COC(=O)c1c(NC(=O)c2ccc(S(=O)(=O)N3CC(C)OC(C)C3)cc2)sc2c1CCN(C)C2 (centres undefined)	Rpn11 inh 69 (no result: TPT1 inh) | Rpn11 inh conf 93 | MMP-2 inh inactive | Thrombin FP inactive
CCOc1ccccc1CNC(=O)C1CCCN(c2nnc(C)c3c(C)n(-c4ccccc4)nc23)C1 (centres undefined)	Rpn11 inh 41 | Rpn11 inh conf inactive | MMP-2 inh inactive | Thrombin FP inactive
Cc1nnc(SCc2nc3sc4c(c3c(=O)[nH]2)CCCC4)[nH]c1=O	Rpn11 inh 61.4 | Rpn11 inh conf inactive | MMP-2 inh inactive | Thrombin FP 83.9
Cc1cccc(N=Nc2c(C)c(C#N)c(O)[nH]c2=O)c1	none (not shown: Rpn11 inh)
C[C@H](CO)N1C[C@H](C)[C@@H](CN(C)C(=O)Nc2cccc(F)c2)Oc2ncc(Br)cc2C1=O	Rpn11 inh 78.8 (no result: TPT1 inh) | Rpn11 inh conf inactive | MMP-2 inh inactive | Thrombin FP inactive
CCc1nc2oc3cc(OC)ccc3c(=O)c2c(=O)n1Cc1ccco1	Rpn11 inh active | Rpn11 inh conf inactive | MMP-2 inh inactive | Thrombin FP inactive
CON(C)C(=O)CC1(CN(Cc2ccccc2)C(=O)OC(C)(C)C)CCCCC1	none (no result: TPT1 inh)
Cc1ccc(-c2nn(CC(=O)NCc3cc(-c4nn(C)c(=O)c5ccccc45)ccc3C)c(=O)c3ccccc23)cc1	Rpn11 inh 80 | Rpn11 inh conf inactive | MMP-2 inh inactive | Thrombin FP inactive
COc1ccc(-n2c(C)cc(/C=C3\C(=N)N4N=C(CC(=O)N5CCOCC5)SC4=NC3=O)c2C)c(OC)c1	Rpn11 inh 43 | Rpn11 inh conf inactive | MMP-2 inh inactive | Thrombin FP inactive
CC(=O)c1ccc(NC(=O)c2ccc(COc3ccccc3[N+](=O)[O-])o2)cc1	Rpn11 inh 49 | Rpn11 inh conf inactive | MMP-2 inh inactive | Thrombin FP inactive
Cc1nnn(-c2nonc2N)c1C(=O)NNC(=O)c1ccc(Cl)c(Cl)c1	Rpn11 inh 53 | Rpn11 inh conf inactive | MMP-2 inh inactive | Thrombin FP inactive
COC1=C/C(=C/c2c(N)n3nc(CC(=O)N4CCCC4)sc3nc2=O)C=CC1=O	Rpn11 inh 70 | Rpn11 inh conf inactive | MMP-2 inh inactive | Thrombin FP inactive
O=C(N/N=C/c1ccccc1F)c1cc2c(ccc3ccccc32)o1	Rpn11 inh 149, HNF4A DNA FP 39 | Rpn11 inh conf 99 | MMP-2 inh inactive | Thrombin FP inactive
CCN1C(=O)CS/C1=N\S(=O)(=O)c1ccccc1	none
CC1(C(=O)NS(=O)(=O)Cc2ccccc2C(F)(F)F)CCN1C(=O)Cc1ccccc1 (centres undefined)	none (no result: TPT1 inh)
CC1=Nc2ccc(C)cc2/C1=C/c1c(N)n2oc(C)cc2nc1=O	Rpn11 inh 70 | Rpn11 inh conf 59 | MMP-2 inh inactive | Thrombin FP inactive
Cc1ccc(C(=O)OCC(=O)N(C)c2ccccc2)c(C)c1	none
CC(=O)Nc1ccc(S(=O)(=O)Nc2cccc(-n3c(C)nc4ccccc4c3=O)c2)cc1	none
COc1cc(C(=O)NCCNC(=O)C2CCCNC2=O)cc(OC)c1OC (centres undefined)	none
CCOC(=O)C1=C(C)N=c2s/c(=C/c3ccccc3)c(=O)n2C1c1ccc(OC)c(OC)c1 (centres undefined)	none
O=C(c1ccccc1Cl)N1CCC(n2cccc2)CC1	none
COc1ccccc1C(=O)NCCN1CCN(C(=O)c2ccccc2OC)CC1	none
CCc1nc2ccc(C(=O)NCCCn3ccnc3)cn2c1N(C)C(=O)COc1ccccc1	none (no result: TPT1 inh)
COc1ccc(C(=O)/C=C/Nc2ccc([N+](=O)[O-])cc2C)c(OC)c1	none
O=C(O)CCc1ccc(-c2ccccc2)n1CC1CCCO1 (centres undefined)	Rpn11 inh 55 | Rpn11 inh conf inactive | MMP-2 inh inactive | Thrombin FP inactive
CC(C)(C)c1nc2ccccc2c2nnc(SCC(=O)Nc3nc4ccccc4s3)n12	Rpn11 inh 187.5 | Rpn11 inh conf 81.2 | MMP-2 inh inactive | Thrombin FP inactive
O=C1N/C(=N/Nc2ccccc2)S/C1=C\c1ccccc1	Rpn11 inh 66, SENP1 FRET inh 105 | Rpn11 inh conf inactive | MMP-2 inh inactive | Thrombin FP inactive
CCc1nc2ccc(C(=O)NCCOc3ccc(OC)cc3)cn2c1N(CCC(C)C)CCN(C)C	none (no result: TPT1 inh)
Cc1ccc2[nH]c3c(=O)n(CC(=O)Nc4ccccc4N4CCN(C)CC4)ncc3c2c1	none
O=C(Nc1c[nH]c(=O)[nH]c1=O)c1ccc2c(c1)C(=O)N(c1cccc([N+](=O)[O-])c1)C2=O	Rpn11 inh 57 (no result: TPT1 inh) | Rpn11 inh conf inactive | MMP-2 inh inactive | Thrombin FP inactive
O=C(N/C(=N\O)c1ccccc1)Nc1ccc(Cl)cc1	Rpn11 inh 36.8 | Rpn11 inh conf inactive | MMP-2 inh inactive | Thrombin FP inactive
COc1ccc(C(=O)NNC(=O)C(=O)NC2CCCCC2)cc1	none
COC(=O)[C@@]12C[C@@H](CC(=O)NCCC(C)C)C(=O)N(CCc3ccc(OC)c(OC)c3)C1=CCC(C)(C)C2	none (no result: TPT1 inh, Rpn11 inh)
CC(C)(C)NCC(O)Cn1cc(C=O)c2ccccc21 (centres undefined)	none
O=c1cc(-c2ccc(O)cc2)oc2c1ccc1ccccc12	Rpn11 inh 45 (no result: TPT1 inh) | Rpn11 inh conf 64 | MMP-2 inh inactive | Thrombin FP inactive
COc1ccc(/C=c2/sc3n(c2=O)C(c2ccccc2OC)C2=C(N=3)c3ccccc3CC2)cc1O (centres undefined)	Rpn11 inh 48 | Rpn11 inh conf inactive | MMP-2 inh inactive | Thrombin FP inactive
COc1cc(NC(=O)CSc2nnc(-c3ccncc3)o2)cc(OC)c1OC	none
CCOC(=O)c1c(NC(=O)C(C)OC(=O)c2ccc(NC(=O)CC#N)cc2)sc2c1CCCC2 (centres undefined)	Rpn11 inh 53 | Rpn11 inh conf inactive | MMP-2 inh inactive | Thrombin FP inactive
Cc1cc(S(=O)(=O)NCc2ccccc2)ccc1OCC(=O)NCc1ccncc1	none
O=C(CCOc1ccccc1)Nc1ccccc1[N+](=O)[O-]	Rpn11 inh 34 | Rpn11 inh conf inactive | MMP-2 inh inactive | Thrombin FP inactive
